From ChEMBL document CHEMBL1135468 (J Med Chem, 2002)
*1 amine or outer side, *2 acyl side, *3 side chain or, on linkers, in order; H or OH if unused. Where a SMILES comes first, the peptide text is derived from it. Bridges are numbered along the chain shown (N, C = ends). [ ]: non-standard residue; d: D form. The star is where a group is joined. 6FAM = O=C1OC2(c3ccc(O)cc3Oc3cc(O)ccc32)c2cc(C(=O)*)ccc21; X1 = O=C([C@@H](O)CS[*:2])[*:1]; Orn = NCCC[C@H](N)C(=O)O; Mpa = O=C(O)CCS

How the values were obtained:
[1] = target: T1, Vasopressin V1b receptor (Homo sapiens, UniProt P47901); test: Binding affinity towards human Vasopressin V1b receptor
T1 sequence (P47901 whole entry): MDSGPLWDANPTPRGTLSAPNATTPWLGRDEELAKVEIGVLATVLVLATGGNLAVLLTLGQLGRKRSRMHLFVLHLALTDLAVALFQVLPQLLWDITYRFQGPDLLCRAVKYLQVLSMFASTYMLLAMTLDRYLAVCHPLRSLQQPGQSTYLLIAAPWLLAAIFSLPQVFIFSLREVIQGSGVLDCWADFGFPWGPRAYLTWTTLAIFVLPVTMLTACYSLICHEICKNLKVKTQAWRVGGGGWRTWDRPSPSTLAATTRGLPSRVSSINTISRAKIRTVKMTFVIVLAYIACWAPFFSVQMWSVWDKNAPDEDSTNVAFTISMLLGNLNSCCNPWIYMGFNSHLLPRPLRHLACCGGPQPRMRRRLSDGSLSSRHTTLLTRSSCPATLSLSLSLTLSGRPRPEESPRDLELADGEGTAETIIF
How it was run: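 Competition binding on membranes from CHO cells stably expressing one human receptor, butyrate-treated (5 mM, overnight). Radioligands: OT, 200-250 pM [125I]OTA or 120-180 pM [125I]HO-LVA; V1a, 40-60 pM [125I]HO-LVA; V1b, 1-3 nM [3H]AVP. Competitor 1 pM-1 µM; nonspecific with 1 µM unlabeled ligand; 1 h, 30 °C. Ki by nonlinear least-squares, ≥3 experiments in triplicate.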

[2] = target: T2, Oxytocin receptor (Homo sapiens, UniProt P30559); test: Binding affinity for human oxytocin receptor
T2 sequence (P30559 whole entry): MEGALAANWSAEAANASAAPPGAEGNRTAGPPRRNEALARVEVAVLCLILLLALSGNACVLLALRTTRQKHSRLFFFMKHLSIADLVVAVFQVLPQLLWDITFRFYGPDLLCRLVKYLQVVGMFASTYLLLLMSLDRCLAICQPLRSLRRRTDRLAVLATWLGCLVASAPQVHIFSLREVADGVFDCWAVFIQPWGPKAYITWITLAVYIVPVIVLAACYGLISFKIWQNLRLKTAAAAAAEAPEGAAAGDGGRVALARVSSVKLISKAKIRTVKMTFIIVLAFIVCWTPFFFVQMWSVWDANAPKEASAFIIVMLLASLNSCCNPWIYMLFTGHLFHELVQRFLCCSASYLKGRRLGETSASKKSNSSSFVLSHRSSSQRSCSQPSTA

[3] = target: Vasopressin V1a receptor (Homo sapiens, UniProt P37288); test: Binding affinity for human Vasopressin V1a receptor
Chain of Vasopressin V1a receptor (P37288 whole entry): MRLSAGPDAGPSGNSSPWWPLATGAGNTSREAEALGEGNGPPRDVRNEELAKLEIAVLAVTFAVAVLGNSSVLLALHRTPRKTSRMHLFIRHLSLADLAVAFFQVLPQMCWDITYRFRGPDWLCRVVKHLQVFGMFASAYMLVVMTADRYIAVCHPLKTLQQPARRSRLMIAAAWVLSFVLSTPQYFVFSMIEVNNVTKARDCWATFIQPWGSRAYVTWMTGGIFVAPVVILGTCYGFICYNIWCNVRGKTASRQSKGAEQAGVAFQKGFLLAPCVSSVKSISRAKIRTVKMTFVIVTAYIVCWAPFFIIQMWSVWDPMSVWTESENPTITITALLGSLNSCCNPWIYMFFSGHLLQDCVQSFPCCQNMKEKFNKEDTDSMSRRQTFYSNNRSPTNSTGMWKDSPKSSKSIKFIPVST

[4] = target: Vasopressin V2 receptor (Homo sapiens, UniProt P30518); test: Binding affinity towards human Vasopressin V2 receptor
Chain of Vasopressin V2 receptor (P30518 whole entry): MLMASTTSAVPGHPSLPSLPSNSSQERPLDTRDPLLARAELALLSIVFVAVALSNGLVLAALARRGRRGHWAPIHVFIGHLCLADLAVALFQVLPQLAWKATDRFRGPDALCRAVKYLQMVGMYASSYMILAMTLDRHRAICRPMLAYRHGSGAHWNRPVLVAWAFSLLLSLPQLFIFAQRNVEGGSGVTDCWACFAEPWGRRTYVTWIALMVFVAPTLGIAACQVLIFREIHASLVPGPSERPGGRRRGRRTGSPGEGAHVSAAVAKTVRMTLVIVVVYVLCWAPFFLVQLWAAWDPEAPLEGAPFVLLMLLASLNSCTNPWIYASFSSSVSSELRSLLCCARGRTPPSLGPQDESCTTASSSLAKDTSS
How it was run: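 Human V2 receptor stably expressed in CHO cells, butyrate-treated (5 mM, overnight); membranes at 5-10 µg protein/assay competed against 1-3 nM [3H]AVP. Fluorescent ligand ranged 1 pM-1 µM; nonspecific binding defined with 1 µM unlabeled ligand. Incubation 1 h at 30 °C. Ki from nonlinear least-squares fit of two independent experiments, each run in triplicate.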

Row | SMILES | Ki [1] [nM] | Ki [2] [nM] | Ki [3] [nM] | Ki [4] [nM]
1 | CC[C@H](C)[C@@H]1NC(=O)[C@H](Cc2ccc(O)cc2)NC(=O)[C@@H](O)CSSC[C@@H](C(=O)N2CCC[C@H]2C(=O)N[C@@H](CCCCNC(=O)c2ccc3c(c2)C2(OC3=O)c3ccc(O)cc3Oc3cc(O)ccc32)C(=O)NCC(N)=O)NC(=O)[C@H](CC(N)=O)NC(=O)[C@H]([C@@H](C)O)NC1=O (YITNCPK(6FAM)G-NH2; linker N-5 via X1) | 53 | 0.32 | 17.3 | > 10000
2 | CC[C@H](C)[C@@H]1NC(=O)[C@H](Cc2ccc(O)cc2)NC(=O)[C@@H](O)CSSC[C@@H](C(=O)N2CCC[C@H]2C(=O)N[C@@H](CCCNC(=O)c2ccc3c(c2)C2(OC3=O)c3ccc(O)cc3Oc3cc(O)ccc32)C(=O)NCC(N)=O)NC(=O)[C@H](CC(N)=O)NC(=O)[C@H]([C@@H](C)O)NC1=O (YITNCP[Orn](6FAM)G-NH2; linker N-5 via X1) | 87 | 0.17 | 11.8 | > 1000
3 | CC[C@H](C)[C@@H]1NC(=O)[C@H](Cc2ccc(O)cc2)NC(=O)CCSSC[C@@H](C(=O)N2CCC[C@H]2C(=O)N[C@@H](CCCCNC(=O)c2ccc3c(c2)C2(OC3=O)c3ccc(O)cc3Oc3cc(O)ccc32)C(=O)NCC(N)=O)NC(=O)[C@H](CC(N)=O)NC(=O)[C@H]([C@@H](C)O)NC1=O ([Mpa]YITNCPK(6FAM)G-NH2; disulfide 1-6) | 150 | 1.8 | 25.5 | > 10000
4 | CC[C@H](C)[C@@H]1NC(=O)[C@H](Cc2ccc(O)cc2)NC(=O)CCSSC[C@@H](C(=O)N2CCC[C@H]2C(=O)N[C@@H](CCCNC(=O)c2ccc3c(c2)C2(OC3=O)c3ccc(O)cc3Oc3cc(O)ccc32)C(=O)NCC(N)=O)NC(=O)[C@H](CC(N)=O)NC(=O)[C@H]([C@@H](C)O)NC1=O ([Mpa]YITNCP[Orn](6FAM)G-NH2; disulfide 1-6) | 282 | 0.4 | 30 | > 10000
